# FN deposition inh = fibronectin deposition inhibition; hit rate 0.086% among 350,000; inhibition, % at 12.6 µM; AH1F fibroblasts, Alexa488-fibronectin deposition fluorescence, overnight;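 active = mean inhibition across replicates of 30% or more, regardless of how many single replicates reach that level; inconclusive = mean under 30% yet at least half of replicates reach 30%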;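 note: positive control wells lacked labelled fibronectin entirely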
#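 Material – AH1F fibroblast monolayer, labelled fibronectin deposition · Reagent – labelled fibronectin 24 nM · Timing – 1 h adhesion, overnight exposure · Measured by – fluorescence at 485 nm excitation, 525 nm emission · Read-out – inhibition of fibronectin deposition signal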
# Xi reactivation = X-chromosome reactivation activator; XiGFP mouse fibroblasts, % GFP-positive cells imaging, 3 d; cells co-treated with 5-aza-dC sensitizer; scaled so ellipticine positive control = 100%; activation, % at 7.58 µM; hit rate 0.055% among 360,000;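 active = mean normalized replicate activation at least 10% and every replicate at or above 10%; inconclusive = only one of the two criteria met; inactive = mean below 10% and not all replicates reach 10%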;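 note: 0% = median of on-plate neutral control wells and 100% = ellipticine 6 µM median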
#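 Schedule: 3 d treatment, 15 min room-temperature fixation; system: 68-5-11 XiGFP fibroblast line; buffer or medium: DMEM plus 5-aza-dC sensitizer; control set: ellipticine 6 µM positive control; compound: one concentration, pinned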
# Casp6 inh = caspase-6 (human) enzyme inhibition | purified caspase-6, Z-VEID-R110 cleavage fluorescence | P55212 | inhibition, % at 12.5 µM | hit rate 0.53% among 350,000;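 active = mean inhibition across replicates at least about 35%, with every replicate also reaching that limit, limit read from the data; inconclusive = only one of the two criteria met; inactive = neither criterion met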;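 note: 0% = median of neutral control wells and 100% = no fluorescence left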
# Target sequence (P55212 24-179 limits assumed): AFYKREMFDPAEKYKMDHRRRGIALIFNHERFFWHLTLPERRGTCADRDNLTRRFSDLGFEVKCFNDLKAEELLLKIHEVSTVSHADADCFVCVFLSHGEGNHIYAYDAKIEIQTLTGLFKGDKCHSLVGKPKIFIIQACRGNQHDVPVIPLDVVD
# Target sequence (P55212 194-293 limits assumed): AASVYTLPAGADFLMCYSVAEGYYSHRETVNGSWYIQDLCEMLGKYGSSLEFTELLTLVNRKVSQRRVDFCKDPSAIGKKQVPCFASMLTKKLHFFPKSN
# DENV2 CPE = inhibitors of DENV2 cytopathic effect | DENV2-infected cells, cytopathic effect rescue, plate reader | CPE inhibition, % at 9.99 µM | hit rate 1.7% among 350,000; in the data active = CPE inhibition above about 20%, passing the limit was not always enough; inconclusive = no clear call, values can overlap the other calls; tested in BHK-21 cells;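 note: 0% = median of neutral control wells and 100% = median of positive control wells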
# CaV13 ICDI inh = Primary screen for inhibitors of IQ motif and Ca2+-dependent inactivation inhibitor domain binding in CACNA1D, Förster resonance energy transfer in living cells, …; inhibition, % at 12.3 µM; AID 743397; hit rate 0.098% among 340,000; HEK cells, CFP/YFP FRET ICDI-IQ, plate reader, 10 min; percent FRET-ratio fall versus neutral wells;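 active = mean replicate inhibition of at least 30% and at least 1% of replicates passing that level; inconclusive = only one of the two criteria is met; inactive = neither criterion is met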;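 note: 0% = median of the neutral control wells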
# * marks the source's active call; other numbers are inactive results; ? = inconclusive; . = not tested or not shown. Rows were chosen to be rich in hits. Some 2% of all compounds tested hit in one or more screens of this group.
SMILES,FN deposition inh,Xi reactivation,Casp6 inh,DENV2 CPE,CaV13 ICDI inh
CCC(=O)N1Cc2cc(C(=O)N(C)C)nc(-c3cccc(-c4cncnc4)c3)c2[C@H]1CCO,2,0,-7,-4,.
C/C=C/c1ccc([C@@H]2[C@H](CO)N(C(=O)CC)C23CN(S(C)(=O)=O)C3)cc1,.,0,0,1,.
Cn1cccc1C(=O)OCC(=O)NC(=O)c1ccc(Cl)cc1,2,0,-1,26*,-6
N#C/C(=C/c1ccc(-c2ccc(S(N)(=O)=O)cc2)o1)c1nc2ccccc2s1,-7,92*,.,.,-12
CCCN1[C@H](C(=O)NCC)[C@@H](CO)[C@@H]2Cn3c(ccc(/C=C/c4ccccc4)c3=O)[C@@H]21,.,0,-1,-9,.
O=C(C[C@@H]1CC[C@H]2[C@@H](COC[C@H](O)CN2C(=O)c2ccc3c(c2)OCO3)O1)NCCN1CCCCC1,-10,0,-124,0,.
Cc1ccc(S(=O)(=O)N(C)C[C@@H]2OCCCC[C@@H](C)Oc3ccc(NS(=O)(=O)c4c(C)noc4C)cc3C(=O)N([C@@H](C)CO)C[C@@H]2C)cc1,5,0,-3,-10,.
O=C(Cc1ccccc1)NN1C(=O)/C(=C/c2ccc(C(=O)O)cc2)SC1=S,6,0,69*,-5,-5
C[C@@H]1CCCCO[C@H](CN(C)S(=O)(=O)c2ccc(Cl)cc2)[C@@H](C)CN([C@@H](C)CO)C(=O)c2cc(NS(=O)(=O)c3cccs3)ccc2O1,-3,0,1,69*,.
CC[C@H]1C/C=C\C[C@H](C(C)C)NC(=O)CCC(=O)N1,-3,0,.,.,.
CC[n+]1c(/C=C/c2c[nH]c3ccccc23)ccc2cc(C)ccc21,-118,103*,-11,10,-194
C[C@@H]1CCCCO[C@@H](CN(C)CC2CCCCC2)[C@@H](C)CN([C@H](C)CO)C(=O)c2cc(NC(=O)CCC(F)(F)F)ccc2O1,.,-1,.,63*,.
O=C(C1CC1)N1CC[C@@H]2[C@H]1c1cc(C#Cc3ccccc3F)ccc1N[C@@H]2CO,7,0,.,29*,.
C[C@H](CO)N1C[C@H](C)[C@@H](CN(C)S(=O)(=O)c2ccccc2F)OCc2ccccc2-c2ccccc2C1=O,3,0,.,.,.
C[C@@H]1CN([C@@H](C)CO)C(=O)c2cc(NC(=O)NC3CCCCC3)ccc2O[C@@H]1CN(C)CC1CCCCC1,.,0,1,60*,.
Cc1ccccc1OC1(C)CCN(Cc2ccc(-c3ccccn3)cc2)C1 (stereo not drawn),2,0,84*,-6,-5
Cc1noc(C)c1NC(=O)N[C@@H]1CC[C@@H](CCNC(=O)C2CCCC2)O[C@H]1CO,4,0,-1,25*,.
COc1ccc(NC(=O)N(C)C[C@H]2Oc3ccc(NC(=O)Nc4ccc(F)cc4)cc3C(=O)N([C@H](C)CO)C[C@H]2C)cc1,.,-1,0,-12,.
CN(C)c1ccc(C(=O)OCC(=O)N2CCOCC2)cc1,-7,0,0,-5,6
C[C@H](CO)N1C[C@H](C)[C@@H](CN(C)C(=O)C2CCOCC2)Oc2ncc(C#CC(C)(C)O)cc2C1=O,.,0,-1,1,.
CC=Cc1ccc2n(c1=O)C[C@@H]1[C@@H](CO)[C@H](C(=O)N3CCCCC3)N(C(=O)CC)[C@H]21 (mixture of isomers),.,0,-3,-7,.
CC(C)C1Nc2c(O)cc(Cl)c([N+](=O)[O-])c2C2C=CCC21 (stereo not drawn),-8,0,22,-8,9
COCCN(C[C@H]1[C@H](c2ccccc2)[C@@H](CO)N1C(C)=O)C(=O)c1ccccc1,.,0,-1,6,.
C[C@@H]1CN([C@H](C)CO)C(=O)c2cc(NC(=O)Cn3cnnn3)ccc2O[C@@H]1CN(C)C(=O)Nc1ccc(C(F)(F)F)cc1,.,0,-1,59*,.
O=C(NCC1CC1)c1onc(CSc2ccc(F)c(F)c2)c1C(=O)NCC1CC1,-4,0,0,64*,-4
SMILES,FN deposition inh,Xi reactivation,Casp6 inh,DENV2 CPE,CaV13 ICDI inh
COc1ccccc1-c1ccccc1[C@@H]1[C@@H](CO)N(C(=O)C2CCC2)[C@H]1C#N,-2,0,-1,-11,.
CCCC#Cc1cnc2c(c1)C(=O)N([C@@H](C)CO)C[C@H](C)[C@@H](CN(C)C(=O)C1CCOCC1)O2,.,-1,3,-2,.
C[C@@H]1CN([C@@H](C)CO)C(=O)c2cc(NS(=O)(=O)c3cn(C)cn3)ccc2O[C@@H](C)CCCCO[C@H]1CN(C)C(=O)CCCN(C)C,.,-1,1,14,.
C[C@H](CO)N1C[C@H](C)[C@@H](CN(C)S(=O)(=O)c2ccc(Cl)cc2)Oc2ccc(NC(=O)C3CC3)cc2CC1=O,-1,0,2,30*,.
Cc1ccccc1OCCOC(=O)c1cc(S(=O)(=O)N2CCOCC2)ccc1C,2,0,4,72*,-15
CN(C)CC(=O)N1CC2(C1)[C@H](c1ccccc1)[C@H](CO)N2C(=O)C1CCC1,-3,0,0,6,.
CC(C)NC(=O)Nc1ccc2c(c1)C(=O)N([C@H](C)CO)C[C@@H](C)[C@@H](CN(C)CC1CCCCC1)OCCCC[C@H](C)O2,1,0,-3,2,.
C[C@@H]1CN([C@@H](C)CO)C(=O)c2cc(NS(C)(=O)=O)ccc2O[C@@H](C)CCCCO[C@H]1CN(C)C(=O)c1ccncc1,.,8,3,69*,.
C[C@H]1CCCCO[C@H](CN(C)C(=O)Nc2ccc3c(c2)OCO3)[C@@H](C)CN([C@@H](C)CO)C(=O)c2cc(NC(=O)Cc3ccccc3)ccc2O1,.,-1,.,27*,.
O=C(NCCCO)c1cc([N+](=O)[O-])cc2c1C=Cc1ccccc1O2,-3,0,89*,.,-18
COc1cccc(-c2cnc3c(NC=O)cc(-c4ccncc4)cn23)c1,.,0,-2,65*,-6
CO[C@H]1CN(C)C(=O)c2ccc(NC(C)=O)cc2OC[C@@H](C)N(C(=O)c2cccnc2)C[C@@H]1C,-6,1,-1,1,.
O=C1C(=Cc2cn(-c3ccccc3)nc2-c2ccc(OCc3ccccc3)cc2)SC(=S)N1CCS(=O)(=O)O,25,0,75*,?,-9
COc1ccc(OC)c(N/C(=N/c2nc(C)cc(C)n2)NC(C)=O)c1,4,0,53*,4,0
CCC(=O)Nc1ccc2c(c1)C(=O)N(C)C[C@H](OC)[C@@H](C)CN(C(=O)CC)[C@@H](C)CO2,9,0,-1,63*,.
Cc1ccc(S(=O)(=O)Nc2ccc3c(c2)CC(=O)N([C@@H](C)CO)C[C@H](C)[C@H](CN(C)Cc2ccc(-c4ccccc4)cc2)O3)cc1,6,-1,0,?,.
CC(=O)NCCc1c[nH]c2ccc(OCc3ccccc3)cc12,8,0,5,3,-14
CC(C)(C)NC(=O)c1cccc(NC(=O)c2ccc3c(c2)C(=O)N(C(C)(C)C)C3=O)c1,0,0,-3,44*,-7
COC(=O)c1cc(C)nc2c1C(=O)C(=O)C=C2N1CCOCC1,-2,1,83*,-2,-4

# Screening data: PubChem, Broad Institute
